From ChEMBL document CHEMBL4308919, “Discovery of TD-0212, an Orally Active Dual Pharmacology AT1 Antagonist and Neprilysin Inhibitor (ARNI)” (ACS Med Chem Lett, 2019) come the findings set out here.

The target in experiment [1] is T1, Type-1 angiotensin II receptor (Homo sapiens, UniProt P30556).
T1 sequence (P30556 whole entry): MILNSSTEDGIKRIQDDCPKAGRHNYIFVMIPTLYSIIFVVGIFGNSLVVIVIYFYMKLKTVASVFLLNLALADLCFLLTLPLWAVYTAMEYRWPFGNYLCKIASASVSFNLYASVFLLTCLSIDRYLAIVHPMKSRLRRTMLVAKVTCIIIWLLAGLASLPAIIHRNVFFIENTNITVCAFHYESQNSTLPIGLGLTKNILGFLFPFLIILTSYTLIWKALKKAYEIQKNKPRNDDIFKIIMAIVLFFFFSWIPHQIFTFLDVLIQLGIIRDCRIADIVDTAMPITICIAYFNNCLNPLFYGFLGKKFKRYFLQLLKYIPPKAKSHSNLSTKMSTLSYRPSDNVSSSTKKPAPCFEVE
Nature of the experiment: Displacement of Europium-labeled angiotensin-2 from human AT1 receptor expressed in CHOK1 cell membranes after 120 mins by DELFIA.

Another experiment has as its system Rattus norvegicus. Description: In vivo antagonist activity at AT1 receptor in Sprague-Dawley rat assessed as inhibition of angiotensin-2-induced pressor response at 3 mg/kg, iv treated for 5 mins at 15 mins post 2 doses of angiotensin-2 treatment at 15 minutes apart followed by ANP treatment and subsequent angiotensin-2 re-challenge after 60 mins relative to control. Type of experiment: functional. In short, it runs like this: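 Rat pharmacodynamic assay with intravenous dosing to exclude oral absorption. AT1 antagonism is read in the same animal as inhibition of the angiotensin-II-evoked pressor response. NEP inhibition is read as potentiation of ANP-induced elevation of urinary cGMP output, relative to vehicle.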

Experiment [2] concerns the target T2, Type-1 angiotensin II receptor (Homo sapiens) (UniProt P30556).
T2 sequence (whole entry): T1 sequence (P30556 whole entry)
Description: Antagonist activity at AT1 receptor (unknown origin) by inositol phosphate accumulation assay relative to control. Type of experiment: functional.

A further experiment addresses Neprilysin (Homo sapiens, UniProt P08473). Description: Inhibition of NEP (unknown origin) preincubated for 10 mins followed by fluorogenic substrate addition and measured after 20 mins by fluorescence assay.

The structures appear in SMILES notation.

Chain of Neprilysin (P08473 whole entry): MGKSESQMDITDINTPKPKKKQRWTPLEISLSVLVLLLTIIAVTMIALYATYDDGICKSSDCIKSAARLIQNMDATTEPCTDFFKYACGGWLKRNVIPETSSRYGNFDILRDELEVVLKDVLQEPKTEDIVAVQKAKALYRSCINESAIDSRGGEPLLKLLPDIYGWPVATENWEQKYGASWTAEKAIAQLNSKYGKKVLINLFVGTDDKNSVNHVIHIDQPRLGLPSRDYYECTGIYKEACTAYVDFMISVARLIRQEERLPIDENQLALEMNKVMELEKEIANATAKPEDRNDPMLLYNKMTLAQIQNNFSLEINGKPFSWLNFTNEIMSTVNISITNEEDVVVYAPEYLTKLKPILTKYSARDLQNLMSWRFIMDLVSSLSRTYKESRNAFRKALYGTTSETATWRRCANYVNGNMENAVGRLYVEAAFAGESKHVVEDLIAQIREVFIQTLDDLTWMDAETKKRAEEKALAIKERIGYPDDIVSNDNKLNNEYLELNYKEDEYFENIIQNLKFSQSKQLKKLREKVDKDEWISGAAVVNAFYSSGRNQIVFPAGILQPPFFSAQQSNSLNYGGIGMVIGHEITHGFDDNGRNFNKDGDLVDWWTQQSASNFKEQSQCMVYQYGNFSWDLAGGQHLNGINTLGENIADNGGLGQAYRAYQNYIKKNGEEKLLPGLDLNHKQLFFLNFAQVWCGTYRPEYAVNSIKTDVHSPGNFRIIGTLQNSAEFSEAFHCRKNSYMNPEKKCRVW

For orientation: Ki means a dissociation constant, usually derived from enzyme kinetics or from competition with a known ligand. A lower Ki goes with tighter binding. One may read the inhibition in vivo as the share of the control response that was lost under treatment. For `CCCOc1nc(CC)c(CNC(=O)[C@@H](S)CC(C)C)n1Cc1ccc(-c2ccccc2C(=O)O)cc1`, the affinity in experiment [1] corresponds to a Ki of 20 nM. The inhibition in vivo at 3 mg/kg in the experiment with Rattus norvegicus was 23%.

In the case of `CCCCc1nc(Cl)c(CO)n1Cc1ccc(-c2ccccc2-c2nnn[nH]2)cc1` [LOSARTAN], the inhibition in vivo at 3 mg/kg in the experiment with Rattus norvegicus came out at 67%. In addition, the % IP accumulation in experiment [2] was 87%.

In experiment [1], `CCCCc1nc(Cl)c(CNC(=O)C(CS)C(C)c2ccccc2)n1Cc1ccc(-c2ccccc2C(=O)O)cc1` (racemic) had a Ki of 79.4 nM.

In experiment [1], `CCCCc1nc(Cl)c(CNC(=O)C(CS)CC2CCCC2)n1Cc1ccc(-c2ccccc2C(=O)O)cc1` (racemic) had a Ki of 50.1 nM.

`CCCCc1nc(Cl)c(CNC(=O)[C@H](S)CC(C)C)n1Cc1ccc(-c2ccccc2C(=O)O)cc1`: the Ki in experiment [1] is 126 nM.

As for `CCCCc1nc(CC)c(CNC(=O)[C@@H](CS)CC(C)C)n1Cc1ccc(-c2ccccc2C(=O)O)cc1`, the Ki in experiment [1] was 5.01 nM. Moreover, in the experiment on Rattus norvegicus, the inhibition in vivo at 3 mg/kg worked out at 68%.

On to `CCCCc1nc(C)c(CNC(=O)[C@@H](CS)CC(C)C)n1Cc1ccc(-c2ccccc2C(=O)O)cc1`, for which the Ki in experiment [1] was 50.1 nM.

In the case of `CCCCc1nc(Cl)c(CNC(=O)C(CS)Cc2ccc(-c3ccccc3)cc2)n1Cc1ccc(-c2ccccc2C(=O)O)cc1` (racemic), the Ki in experiment [1] was 398 nM.

As to `CCCCc1nc(Cl)c(CNC(=O)C(CS)CCCC)n1Cc1ccc(-c2ccccc2C(=O)O)cc1` (racemic), the affinity in experiment [1], expressed as Ki, was 126 nM.

On to `CCCCc1nc(C)c(CNC(=O)[C@@H](S)CC(C)C)n1Cc1ccc(-c2ccccc2C(=O)O)cc1`, for which the inhibition constant (Ki) in experiment [1] was 200 nM.

In turn, `CCCCc1nc(Cl)c(CNC(=O)C(CS)CCC(C)C)n1Cc1ccc(-c2ccccc2C(=O)O)cc1` (racemic) had a Ki in experiment [1] of 126 nM.

In the case of `CCCCc1nc(Cl)c(CNC(=O)C(CS)Cc2cccc3ccccc23)n1Cc1ccc(-c2ccccc2C(=O)O)cc1` (racemic), the Ki in experiment [1] was 398 nM.

For orientation: IC50 means the concentration needed to halve the response being measured. Read a high IC50 as weaker potency. On Neprilysin, `CCCCc1nc(Cl)c(CO)n1Cc1ccc(-c2ccccc2-c2nn[nH]n2)cc1` [LOSARTAN] had an IC50 greater than 10000 nM.

`CCCCc1nc(Cl)c(CNC(=O)CNC(=O)C(CS)Cc2ccccc2)n1Cc1ccc(-c2ccccc2-c2nnn[nH]2)cc1` (racemic): the Ki in experiment [1] is 10 nM.

The molecule `CCOc1nc(CC)c(CNC(=O)[C@@H](S)CC(C)C)n1Cc1ccc(-c2ccccc2C(=O)O)cc1` had a Ki in experiment [1] of 6.31 nM. Further, in the experiment on Rattus norvegicus, the inhibition in vivo at 3 mg/kg turned out to be 57%.

The molecule `CCCCc1nc(Cl)c(CNC(=O)[C@@H](S)CC(C)C)n1Cc1ccc(-c2ccccc2C(=O)O)cc1` gave a Ki in experiment [1] of 63.1 nM.

Take `CCCCc1nc(C2CC2)c(CNC(=O)[C@@H](S)CC(C)C)n1Cc1ccc(-c2ccccc2C(=O)O)cc1`: affinity in experiment [1] was put at a Ki of 31.6 nM. Also, the inhibition in vivo at 3 mg/kg with Rattus norvegicus was determined as 5%.

For `CCCCc1nc(Cl)c(CNC(=O)C(CS)Cc2ccccc2)n1Cc1ccc(-c2ccccc2-c2nnn[nH]2)cc1` (racemic), the Ki in experiment [1] is 15.8 nM.

For `CCCCc1nc(CC(C)C)c(CNC(=O)[C@@H](S)CC(C)C)n1Cc1ccc(-c2ccccc2C(=O)O)cc1`, in experiment [1], the Ki was 31.6 nM. The inhibition in vivo at 3 mg/kg with Rattus norvegicus was 32%.

In experiment [1], `CCCCc1nc(Cl)c(CNC(=O)C(CS)Cc2ccccc2)n1Cc1ccc(-c2ccccc2C(=O)O)cc1` (racemic) showed a Ki of 79.4 nM.

Molecule `CCCCc1nc(Cl)c(CNC(=O)[C@H](CS)CC(C)C)n1Cc1ccc(-c2ccccc2C(=O)O)cc1` had a Ki in experiment [1] of 100 nM.

The molecule `CCCCc1nc(Cl)c(CNC(=O)[C@@H](CS)CC(C)C)n1Cc1ccc(-c2ccccc2C(=O)O)cc1` showed a Ki in experiment [1] of 15.8 nM. The inhibition in vivo at 3 mg/kg in the experiment with Rattus norvegicus amounted to 11%.

On to `CCCCc1nc(C2CC2)c(CNC(=O)[C@@H](CS)CC(C)C)n1Cc1ccc(-c2ccccc2C(=O)O)cc1`, for which the affinity in experiment [1], expressed as Ki, was 6.31 nM. Further, in the experiment with Rattus norvegicus, the inhibition in vivo at 3 mg/kg came to 55%.

On to `CCCCc1nc(CC)c(CNC(=O)[C@@H](S)CC(C)C)n1Cc1ccc(-c2ccccc2C(=O)O)cc1`, for which affinity in experiment [1] was put at a Ki of 39.8 nM. For the same molecule, the inhibition in vivo at 3 mg/kg in the experiment with Rattus norvegicus was found to be 18%.

`CCCCc1nc(Cl)c(CNC(=O)C(CS)C(C)CC)n1Cc1ccc(-c2ccccc2C(=O)O)cc1` (racemic) gave a Ki in experiment [1] of 631 nM.

Consider `CCCCc1nc(Cl)c(CNC(=O)C(CS)Cc2ccc3ccccc3c2)n1Cc1ccc(-c2ccccc2C(=O)O)cc1` (racemic), for which the Ki in experiment [1] is 158 nM.

As to `CCCOc1nc(CC)c(CNC(=O)[C@@H](CS)CC(C)C)n1Cc1ccc(-c2ccccc2C(=O)O)cc1`, the Ki in experiment [1] is 2.51 nM. In the experiment with Rattus norvegicus, the inhibition in vivo at 3 mg/kg stood at 65%.

On to `CCOc1nc(CC)c(CNC(=O)[C@@H](CS)CC(C)C)n1Cc1ccc(-c2ccccc2C(=O)O)c(F)c1`, for which the inhibition constant Ki in experiment [1] was 1.26 nM.

For `O=C(O)CNC(=O)C(CS)Cc1ccccc1` (stereo not drawn) [THIORPHAN], the Ki in experiment [1] is greater than 10000 nM.

`CCCCc1nc(Cl)c(CNC(=O)C(CS)CC(CC)CC)n1Cc1ccc(-c2ccccc2C(=O)O)cc1` (racemic) had a Ki in experiment [1] of 50.1 nM.

In turn, `CCOc1nc(CC)c(CNC(=O)[C@@H](S)CC(C)C)n1Cc1ccc(-c2ccccc2C(=O)O)c(F)c1` gave a Ki in experiment [1] of 5.01 nM. Besides, in the experiment with Rattus norvegicus, the inhibition in vivo at 3 mg/kg was 57%.

Molecule `CCOc1nc(CC)c(CNC(=O)[C@@H](S)CC(C)C)n1Cc1cc(F)c(-c2ccccc2C(=O)O)cc1F` had a Ki in experiment [1] of 5.01 nM.

In turn, `CCOc1nc(CC)c(CNC(=O)[C@@H](CS)CC(C)C)n1Cc1ccc(-c2ccccc2C(=O)O)cc1` showed a Ki in experiment [1] of 1.26 nM. Further, the inhibition in vivo at 3 mg/kg with Rattus norvegicus amounted to 67%.

For `CCCCc1nc(Cl)c(CNC(=O)C(CS)CC2CC2)n1Cc1ccc(-c2ccccc2C(=O)O)cc1` (racemic), the Ki in experiment [1] was 31.6 nM.

In turn, `CCCCc1nc(CC(C)C)c(CNC(=O)[C@@H](CS)CC(C)C)n1Cc1ccc(-c2ccccc2C(=O)O)cc1` showed a Ki in experiment [1] of 7.94 nM.

In experiment [1], `CCCCc1nc(Cl)c(CNC(=O)C(CS)CC(C)C)n1Cc1ccc(-c2ccccc2C(=O)O)cc1` (racemic) had a Ki of 39.8 nM.

In experiment [1], `CCOc1nc(CC)c(CNC(=O)[C@@H](CS)CC(C)C)n1Cc1ccc(-c2ccccc2C(=O)O)cc1F` showed a Ki of 0.794 nM. The inhibition in vivo at 3 mg/kg in the experiment on Rattus norvegicus worked out at 85%.

For `CCCCc1nc(Cl)c(CNC(=O)C(CS)CC2CCCCC2)n1Cc1ccc(-c2ccccc2C(=O)O)cc1` (racemic), in experiment [1], the Ki is 251 nM.

As to `CCCCc1nc(Cl)c(CNC(=O)C(CS)C(C)C)n1Cc1ccc(-c2ccccc2C(=O)O)cc1` (racemic), affinity in experiment [1] was put at a Ki of 126 nM.

Turning to `CCCCc1nc(Cl)c(CNC(=O)C(CS)CC(C)C)n1Cc1ccc(-c2ccccc2-c2nnn[nH]2)cc1` (racemic), the Ki in experiment [1] is 10 nM.
